System: U-87 MG
Assay: Down regulation of PRLR gene expression in human U87MG cells at 16 uM incubated for 4 hrs followed by bromouridine addition during last 30 mins of incubation by TRIzol-reagent based Bru-Seq analysis relative to control
Format: functional, U-87MG ATCC
Outline: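 Bru-seq in U87MG cells treated at 16 μM for 4 h; 2 mM bromouridine present during the last 30 min. TRIzol total RNA, then anti-BrdU bead capture of labelled RNA and sequencing. Readout is RPKM traces versus DMSO control. Performed once.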

COC(=O)c1cccc(/C=C/C(=O)c2cccc(O)c2)c1
fold change (FC): 2.6

From ChEMBL document CHEMBL4390639, “Design, Synthesis, and Biological Evaluation of Novel Allosteric Protein Disulfide Isomerase Inhibitors” (J Med Chem, 2019)
